For one data set, the species on record is Bos taurus. As to the kind of experiment: Displacement of [3H]Ro151788 from GABA(A)/BzR in bovine cerebral cortex membrane at 10 uM. It is filed as cell membranes. In outline: (§1)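 Bovine cerebral cortex membranes in 50 mM Tris-citrate pH 7.4; [3H]flumazenil displacement. Compounds first tested at a fixed 10 µM; Ki determined only when inhibition exceeded 80%, using at least six concentrations. Five experiments run in triplicate; IC50 obtained by iterative curve fitting and converted to Ki with the Cheng–Prusoff equation.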
In general terms: Displacement assays read how much labelled ligand stays bound in the presence of the test substance.

Data set [1] is described as follows: Displacement of [3H]Ro151788 from GABA(A)/BzR in bovine cerebral cortex membrane. It is filed as cell membranes, Bos taurus. In outline:
as §1

In data set [2] the test system is Mus musculus. As to the kind of experiment: Anxiolytic activity in ip dosed Swiss albino mouse pain model after 30 mins by light/dark box test. It is filed as functional, organism-based. In outline: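 Male Swiss albino mice were tested in a light/dark box 30 min after dosing. Read-outs were transfers between compartments and time spent in the illuminated side. Dose volume was 10 ml/kg. Results are means ± SEM of 8 mice.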

Data set [3] concerns Mus musculus. As to the kind of experiment: Anxiolytic activity in ip dosed Swiss albino mouse pain model after 30 mins by light/dark box test in presence of flumazenil. It is filed as functional, organism-based. The procedure, abridged: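 Light/dark box test in male Swiss albino mice, with drug given 30 min before testing and flumazenil 100 mg/kg i.p. co-administered before the test. Read-outs were transfers between compartments and time in the lit side. Results are means ± SEM of 8 mice.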

Data set [4] relates to Rattus norvegicus. As to the kind of experiment: Antinociceptive activity in Sprague-Dawley rat mononeuropathy pain model assessed as increase in injured paw pressure at 30 mg/kg, po after 45 mins by paw pressure test relative to non-treated control. It is filed as functional. The procedure, abridged:
(§2)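 Chronic constriction injury: loose ligatures placed on the common sciatic nerve under chloral hydrate; contralateral sham dissection. Tested 14 days after surgery. Paw pressure applied at 32 g/s; threshold taken as the force causing the first struggle; cut-off 250 g; pretest outliers (<40 g or >75 g) excluded. Oral dosing in 10 ml/kg; read at 15, 30 and 45 min; compared with a CMC-treated group.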

Data set [5] concerns Rattus norvegicus. The data set is described as follows: Antinociceptive activity in Sprague-Dawley rat mononeuropathy pain model assessed as increase in injured paw pressure at 30 mg/kg, po after 30 mins by paw pressure test relative to non-treated control. It is filed as functional. The procedure, abridged:
as §2

The subject of data set [6] is Rattus norvegicus. The data set is described as follows: Antinociceptive activity in Sprague-Dawley rat mononeuropathy pain model assessed as increase in injured paw pressure at 30 mg/kg, po after 15 mins by paw pressure test relative to non-treated control. It is filed as functional. In outline:
as §2

The test system of data set [7] is Rattus norvegicus. The data set is described as follows: Toxicity in Sprague-Dawley rat mononeuropathy pain model assessed as effect on contralateral paw pressure at 30 mg/kg, po after 45 mins by paw pressure test. It is filed as organism-based. Also noted: dose 30 mg/kg, route oral. The note with it: in vivo, 0.75 h. In outline:
(§3)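 Same sciatic-ligation rat model, 14 days after surgery. Threshold measured on the non-operated contralateral hind paw by analgesimeter at 32 g/s; first-struggle endpoint; 250 g cut-off; pretest rats outside 40–75 g rejected. Compound given po in 10 ml/kg; readings at 15, 30 and 45 min.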

The test system of data set [8] is Rattus norvegicus. The data set is described as follows: Toxicity in Sprague-Dawley rat mononeuropathy pain model assessed as effect on contralateral paw pressure at 30 mg/kg, po after 30 mins by paw pressure test. Also noted: dose 30 mg/kg, route oral. The note with it: in vivo, 0.5 h. It is filed as organism-based. The procedure, abridged:
as §3

For data set [9], the system named is Rattus norvegicus. The data set is described as follows: Toxicity in Sprague-Dawley rat mononeuropathy pain model assessed as effect on contralateral paw pressure at 30 mg/kg, po after 15 mins by paw pressure test. It is filed as organism-based. Details: dose 30 mg/kg, route oral. Particulars: in vivo, 0.25 h. The procedure, abridged:
as §3

Active and inactive are the calls of the source.

The term inhibition denotes the share of the control response that was lost under treatment. A lower inhibition goes with little suppression. As a reminder, the Ki is the dissociation constant of the complex between target and ligand, obtained from inhibition or displacement. A low value points to higher affinity.

Consider `Ic1cnn2c1nnc1ccc(NCc3ccccc3)cc12`, for which the inhibition in the data set filed under Bos taurus was greater than 80%. The compound also returned a Ki in data set [1] of 0.71 nM.
In the data set listed under Bos taurus, `COc1ccccc1CNc1ccc2c(c1)n1ncc(C)c1n[n+]2[O-]` had an inhibition greater than 80%. In data set [1], this compound had a Ki of 0.78 nM.
`Cc1cnn2c1n[n+]([O-])c1ccc(Cl)cc12` returned an inhibition in the data set listed under Bos taurus greater than 80%. In data set [1], this compound registered a Ki of 400 nM.
For `[O-][n+]1nc2c(I)cnn2c2cc(NCCc3ccccc3)ccc21` the same measures were greater than 80% and 14.7 nM.
On to `CN1C(=O)CN=C(c2ccccc2)c2cc(Cl)ccc21`, for which the result with Mus musculus [2] was Active. Besides, the outcome in the data set on Mus musculus [3] was inactive.
In the data set listed under Bos taurus, `[O-][n+]1nc2c(I)cnn2c2cc(NCc3ccc(Cl)cc3)ccc21` yielded an inhibition greater than 80%. For the same compound, the affinity in data set [1] corresponds to a Ki of 2.44 nM.
`O=C(OCc1cccs1)c1cnn2c1n[n+]([O-])c1ccc(Cl)cc12`: in data set [1], the Ki is 6.8 nM. Moreover, the Activity in the data set with Rattus norvegicus [4] was found to be 32.8 g; with Rattus norvegicus [5], 35.2 g; in the data set with Rattus norvegicus [6] it was 33.6 g; with Rattus norvegicus [7] it was 60.9 g; with Rattus norvegicus [8], 57.8 g; with Rattus norvegicus [9], 59.3 g.
Consider `Cc1cnn2c1n[n+]([O-])c1ccc(OCC(C)c3ccccc3)cc12` (racemic), for which the inhibition in the data set listed under Bos taurus is greater than 80%. Also, affinity in data set [1] was put at a Ki of 361 nM.
`COc1ccccc1CNc1ccc2c(c1)n1ncc(I)c1n[n+]2[O-]` gave an inhibition in the data set listed under Bos taurus greater than 80%. Also, in data set [1], the Ki is 0.138 nM.
As for `O=C(c1cccs1)c1cnn2c1n[n+]([O-])c1ccc(Oc3ccccc3)cc12`, the Activity stood at 43.2 g with Rattus norvegicus [4]; 38.4 g in the data set on Rattus norvegicus [5]; 37.7 g in the data set on Rattus norvegicus [6]; 61.2 g in the data set on Rattus norvegicus [7]; 57.8 g with Rattus norvegicus [8]; 60.6 g in the data set on Rattus norvegicus [9].
The compound `COc1ccccc1COc1ccc2c(c1)n1ncc(C)c1n[n+]2[O-]` had an inhibition in the data set filed under Bos taurus greater than 80%. The compound further returned a Ki in [1] of 3.02 nM.
`[O-][n+]1nc2c(I)cnn2c2cc(Cl)ccc21` had a Ki in data set [1] of 22.8 nM.
`Cc1cnn2c1nnc1ccc(NCc3ccccc3)cc12`: the inhibition in the data set listed under Bos taurus was greater than 80%. In data set [1], this compound had a Ki of 2.78 nM.
`[O-][n+]1nc2c(I)cnn2c2cc(OCc3ccccc3)ccc21`: the Activity with Rattus norvegicus [4] is 36.4 g; in the data set with Rattus norvegicus [5], 46.5 g; in the data set with Rattus norvegicus [6], 37.1 g; with Rattus norvegicus [7] it was 65.1 g; in the data set on Rattus norvegicus [8] it was 59.2 g; with Rattus norvegicus [9], 62.7 g.
Regarding `Cc1cnn2c1nnc1ccc(OCc3ccccc3)cc12`, the inhibition in the data set filed under Bos taurus was greater than 80%. The same compound registered a Ki in data set [1] of 1.6 nM.
